Reference: ChEMBL document CHEMBL1145344, “Brunsvicamides A-C: sponge-related cyanobacterial peptides with Mycobacterium tuberculosis protein tyrosine phosphatase inhibitory activity” (J Med Chem, 2006)

What was measured:
[1] = molecular target: T1, M-phase inducer phosphatase 1 (Homo sapiens, UniProt P30304); assay: Inhibition of CDC25a
T1 sequence (P30304 whole entry): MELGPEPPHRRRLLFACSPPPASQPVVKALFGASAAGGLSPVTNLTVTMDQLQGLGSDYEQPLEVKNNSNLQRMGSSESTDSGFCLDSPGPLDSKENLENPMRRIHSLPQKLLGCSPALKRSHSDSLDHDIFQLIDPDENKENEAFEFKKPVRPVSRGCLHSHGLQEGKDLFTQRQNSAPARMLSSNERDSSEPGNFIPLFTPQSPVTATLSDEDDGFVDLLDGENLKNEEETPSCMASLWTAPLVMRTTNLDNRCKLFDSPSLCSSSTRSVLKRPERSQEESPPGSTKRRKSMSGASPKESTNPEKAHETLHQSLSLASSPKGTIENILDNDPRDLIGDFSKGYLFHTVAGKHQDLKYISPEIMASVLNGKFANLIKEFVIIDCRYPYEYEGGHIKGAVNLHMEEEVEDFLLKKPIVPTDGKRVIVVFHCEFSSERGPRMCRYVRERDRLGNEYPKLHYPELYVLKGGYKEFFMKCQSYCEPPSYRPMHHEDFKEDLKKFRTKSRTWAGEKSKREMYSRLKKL
Method in brief: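 Recombinant CDC25A, pre-incubated 10-15 min with inhibitor in 50 mM Tris, 50 mM NaCl, 0.1 mM EDTA, 2 mM DTE, 0.025% NP-40. Started with p-nitrophenyl phosphate at 50 mM final. Inhibitor at 100-3.125 µM in 2-fold steps. Rate was taken from the A405 slope versus an uninhibited control, in quadruplicate. IC50 came from linear extrapolation against log concentration.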

[2] = molecular target: Dual specificity protein phosphatase 3 (Homo sapiens, UniProt P51452); assay: Inhibition of VHR
Chain of Dual specificity protein phosphatase 3 (P51452 whole entry): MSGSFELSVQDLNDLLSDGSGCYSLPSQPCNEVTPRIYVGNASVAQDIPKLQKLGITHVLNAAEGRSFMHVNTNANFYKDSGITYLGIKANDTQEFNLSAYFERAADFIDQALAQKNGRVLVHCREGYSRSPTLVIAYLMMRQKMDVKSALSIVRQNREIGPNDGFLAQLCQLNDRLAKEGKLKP
Method in brief: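 VHR in 25 mM MOPS, 5 mM EDTA, 2 mM DTE, 0.025% NP-40, pre-incubated 10-15 min with inhibitor at 100-3.125 µM (2-fold). Reaction started with 1 mM p-nitrophenyl phosphate. Rate from the A405 slope versus control, in quadruplicate. IC50 was derived by linear extrapolation of velocity against log inhibitor concentration.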

[3] = molecular target: T2, Low molecular weight protein-tyrosine phosphatase A (Mycobacterium tuberculosis, UniProt P9WIA1); assay: Inhibition of Mycobacterium tuberculosis ptpA
T2 sequence (P9WIA1 whole entry): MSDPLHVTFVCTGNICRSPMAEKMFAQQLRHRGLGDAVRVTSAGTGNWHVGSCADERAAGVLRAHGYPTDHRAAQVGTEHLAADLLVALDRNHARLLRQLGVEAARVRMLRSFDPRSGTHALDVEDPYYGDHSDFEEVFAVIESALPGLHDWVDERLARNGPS
Method in brief: (§1)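 MptpA or MptpB was expressed in E. coli BL21(DE3) with 1 mM IPTG for 4 h at 25 °C, then purified by Ni-NTA and Superdex 75 gel filtration. Enzyme was pre-incubated 10-15 min with inhibitor (100-3.125 µM, 2-fold) in 25 mM HEPES, 50 mM NaCl, 2.5 mM EDTA, 2 mM DTE, 0.025% NP-40. Reaction used 1 mM p-nitrophenyl phosphate, read as A405 slope, quadruplicate, IC50 from log-concentration extrapolation.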

[4] = molecular target: T3, Phosphotyrosine-protein phosphatase PTPB (Mycobacterium tuberculosis, UniProt P96830); assay: Inhibition of Mycobacterium tuberculosis ptpb; method in brief: as §1
T3 sequence (P96830 whole entry): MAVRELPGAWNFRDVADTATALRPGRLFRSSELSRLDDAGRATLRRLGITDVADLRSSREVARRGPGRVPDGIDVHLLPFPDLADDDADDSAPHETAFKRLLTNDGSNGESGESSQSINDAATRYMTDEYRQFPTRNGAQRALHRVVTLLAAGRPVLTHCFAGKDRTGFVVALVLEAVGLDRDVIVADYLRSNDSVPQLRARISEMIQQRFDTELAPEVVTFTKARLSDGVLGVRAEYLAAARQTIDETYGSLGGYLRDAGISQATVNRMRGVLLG

[5] = molecular target: T4, Tyrosine-protein phosphatase non-receptor type 1 (Homo sapiens, UniProt P18031); assay: Inhibition of PTP1b
T4 sequence (P18031 whole entry): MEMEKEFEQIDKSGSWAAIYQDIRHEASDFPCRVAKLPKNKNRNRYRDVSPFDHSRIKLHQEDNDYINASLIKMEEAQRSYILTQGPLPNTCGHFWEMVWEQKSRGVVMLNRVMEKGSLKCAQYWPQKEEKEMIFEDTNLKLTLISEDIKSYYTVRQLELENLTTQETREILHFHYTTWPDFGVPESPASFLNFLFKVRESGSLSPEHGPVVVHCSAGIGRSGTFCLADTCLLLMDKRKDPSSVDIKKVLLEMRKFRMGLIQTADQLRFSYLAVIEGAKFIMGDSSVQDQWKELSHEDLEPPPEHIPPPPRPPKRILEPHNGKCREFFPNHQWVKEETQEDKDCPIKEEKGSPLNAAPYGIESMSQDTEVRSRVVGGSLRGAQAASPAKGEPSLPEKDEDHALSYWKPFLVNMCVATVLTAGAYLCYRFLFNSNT
Method in brief: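 PTP1b pre-incubated 10-15 min with inhibitor (2-fold series, 100 down to 3.125 µM) in 25 mM HEPES, 50 mM NaCl, 2.5 mM EDTA, 2 mM DTE, 0.025% NP-40. Reaction started with 1 mM p-nitrophenyl phosphate. Velocity from the A405 slope relative to an inhibitor-free control, quadruplicates. IC50 by linear extrapolation of velocity versus log concentration, with 100 µM as the upper limit.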

[6] = molecular target: T5, Tyrosine-protein phosphatase non-receptor type 11 (Homo sapiens, UniProt Q06124); assay: Inhibition of SHP2
T5 sequence (Q06124 whole entry): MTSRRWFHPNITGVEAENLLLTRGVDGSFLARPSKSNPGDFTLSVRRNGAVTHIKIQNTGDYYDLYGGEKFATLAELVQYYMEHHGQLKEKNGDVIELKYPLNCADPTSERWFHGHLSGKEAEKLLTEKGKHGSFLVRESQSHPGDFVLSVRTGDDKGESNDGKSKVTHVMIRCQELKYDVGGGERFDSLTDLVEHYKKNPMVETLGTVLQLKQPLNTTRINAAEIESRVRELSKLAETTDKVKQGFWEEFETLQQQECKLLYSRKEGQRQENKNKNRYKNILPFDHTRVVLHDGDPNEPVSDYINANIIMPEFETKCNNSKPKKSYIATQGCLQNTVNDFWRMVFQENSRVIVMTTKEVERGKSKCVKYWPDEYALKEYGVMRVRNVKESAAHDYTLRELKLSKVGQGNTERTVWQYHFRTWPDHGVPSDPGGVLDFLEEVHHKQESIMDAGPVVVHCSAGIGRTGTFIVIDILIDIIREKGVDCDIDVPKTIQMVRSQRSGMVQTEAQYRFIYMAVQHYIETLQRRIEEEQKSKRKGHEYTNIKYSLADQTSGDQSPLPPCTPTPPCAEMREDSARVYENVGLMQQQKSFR
Method in brief: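 SHP2 pre-incubated 10-15 min with a 2-fold inhibitor series (100-3.125 µM) in buffer with 2 mM DTE and 0.025% NP-40. Reaction used 1 mM p-nitrophenyl phosphate. Enzyme was set to give 1-2 OD405/h. Velocity was taken from the A405 slope, with quadruplicate wells. IC50 came from linear extrapolation against log concentration.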

Row | Structure (SMILES) | IC50 [1] | IC50 [2] | IC50 [3] | IC50 [4] | IC50 [5] | IC50 [6]
1 | CC[C@H](C)[C@H](NC(=O)N[C@@H]1CCCCNC(=O)[C@H](Cc2ccccc2)NC(=O)[C@H](Cc2c[nH]c3ccccc23)N(C)C(=O)[C@H](CC(C)C)NC(=O)[C@H]([C@@H](C)CC)NC1=O)C(=O)O | > 100 µM | > 100 µM | > 100 µM | 7.3 µM | – | –
2 | CC[C@H](C)[C@H](NC(=O)N[C@H]1CCCCNC(=O)[C@H](Cc2ccccc2)NC(=O)[C@H](Cc2c[nH]c3ccccc23)N(C)C(=O)[C@H](CC(C)C)NC(=O)[C@H]([C@@H](C)CC)NC1=O)C(=O)O | – | – | – | – | > 100 µM | > 100 µM
3 | CC[C@H](C)[C@H](NC(=O)N[C@@H]1CCCCNC(=O)[C@H](Cc2ccccc2)NC(=O)[C@H](Cc2c[nH]c3ccccc23)N(C)C(=O)[C@H](CC(C)C)NC(=O)[C@H](C(C)C)NC1=O)C(=O)O [BRUNSVICAMIDE A] | > 100 µM | > 100 µM | > 100 µM | 64.2 µM | – | –
4 | CC[C@H](C)[C@H](NC(=O)N[C@H]1CCCCNC(=O)[C@H](Cc2ccccc2)NC(=O)[C@H](Cc2c[nH]c3ccccc23)N(C)C(=O)[C@H](CC(C)C)NC(=O)[C@H](C(C)C)NC1=O)C(=O)O [BRUNSVICAMIDE A] | – | – | – | – | > 100 µM | > 100 µM
